In ChEMBL document CHEMBL1147458, “Lead identification of a potent benzopyranone selective estrogen receptor modulator” (Bioorg Med Chem Lett, 2004):
pIC50: −log10 of the molar value.

Columns and labels:
MCF7 = assay: Antiproliferative activity against MCF-7 cell line; assay type: functional, cell-based; details: Homo sapiens
U2OS = assay: Ability to inhibit release of interleukin-6 from U2OS cell lines transfected with estrogen receptor alpha; assay type: functional, cell-based; details: Homo sapiens
Summary of the method: (§1)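 Estrogen-receptor-negative osteosarcoma U2OS cells, transfected with ER-α, were screened for inhibition of IL-6 cytokine release.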

[1] = Concentration required for inhibition of Interleukin-6 in U20S cells was determined; assay type: cell-based; summary of the method: as §1

## O=c1oc2cc(O)ccc2c(-c2cccc(OCCCN3CCCCC3)c2)c1-c1ccccc1
MCF7
  pIC50: 8.02
U2OS
  pIC50: 8.82

## CCCc1c(Cc2c(F)cccc2Cl)c(=O)oc2cc(O)ccc12
[1]
  pIC50: 6.52

## O=c1oc2cc(O)ccc2c(-c2cccc(OCCCCN3CCCCC3)c2)c1-c1ccccc1
MCF7
  pIC50: 7.92
U2OS
  pIC50: 8.49

## O=c1oc2cc(O)ccc2c(-c2ccc(OCCCCN3CCCCC3)cc2)c1-c1ccccc1
MCF7
  pIC50: 6.87
U2OS
  pIC50: 7.16

## O=c1oc2cc(O)ccc2c(-c2ccc(OCCCN3CCCCC3)cc2)c1-c1ccccc1
MCF7
  pIC50: 6.47
U2OS
  pIC50: 6.45

## O=c1oc2cc(O)ccc2c(Cc2ccc(OCCCCN3CCCCC3)cc2)c1-c1ccccc1
MCF7
  pIC50: 7.89
U2OS
  pIC50: 8.30

## O=c1oc2cc(O)ccc2c(-c2cccc(OCCCCCN3CCCCC3)c2)c1-c1ccccc1
MCF7
  pIC50: 7.82
U2OS
  pIC50: 7.96

## O=c1oc2cc(O)ccc2c(-c2ccc(OCCN3CCCCC3)cc2)c1-c1ccccc1
MCF7
  pIC50: 6.37
U2OS
  pIC50: 6.30

## CC/C(=C(\c1ccc(O)cc1)c1ccc(OCCN(C)C)cc1)c1ccccc1
MCF7
  pIC50: 7.62
U2OS
  pIC50: 8.72

## O=c1oc2cc(O)ccc2c(-c2cccc(OCCN3CCCCC3)c2)c1-c1ccccc1
MCF7
  pIC50: 7.07
U2OS
  pIC50: 7.92

## O=c1oc2cc(O)ccc2c(-c2ccc(OCCCCCN3CCCCC3)cc2)c1-c1ccccc1
MCF7
  pIC50: 6.47
U2OS
  pIC50: 6.94

## O=c1oc2cc(O)ccc2c(Cc2ccc(OCCCN3CCCCC3)cc2)c1-c1ccccc1
MCF7
  pIC50: 7.74
U2OS
  pIC50: 8.36

## O=c1oc2cc(O)ccc2c(-c2ccc(OCCCCCCN3CCCCC3)cc2)c1-c1ccccc1
MCF7
  pIC50: 6.14
U2OS
  pIC50: 6.84

## O=c1oc2cc(O)ccc2c(Cc2ccc(OCCN3CCCCC3)cc2)c1-c1ccccc1
MCF7
  pIC50: 8.11
U2OS
  pIC50: 9.42

## O=C(c1ccc(OCCN2CCCCC2)cc1)c1c(-c2ccc(O)cc2)sc2cc(O)ccc12 [RALOXIFENE]
MCF7
  pIC50: 8.31
U2OS
  pIC50: 8.51
